The source made the active and inactive calls. The calls are words filed in the database; no cut-off is given here.
Assays:
A549 = test: Inhibition of hippo signalling protein in human A549 cells cotransfected with CTGF promoter-driven firefly luciferase and CMV promoter-driven renilla luciferase gene incubated for 24 hrs by dual-luciferase gene assay; assay type: cell-based
Procedure, shortened: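 Dual-luciferase reporter read-out in A549-CTGF cells after 24 h culture with compound. Firefly luciferase is expressed relative to DMSO-treated cells, set as 1. Screening used 10 µM. Values are mean ± SEM of three independent experiments.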

[1] = target: Transcriptional coactivator YAP1 (Homo sapiens) (UniProt P46937); test: Induction of YAP nuclear translocation in human A549 cells at 10 uM incubated for 8 hrs by immunofluorescence based confocal microscopy; assay type: cell-based
Procedure, shortened: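 A549-CTGF reporter cells were treated for 8 h at 10 µM, with 0.1% DMSO as vehicle control. Cells were then fixed, permeabilized and probed with anti-YAP antibody. DAPI stained the nuclei, and YAP localization was imaged by immunofluorescence.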

[2] = tested on: Tyrosine-protein kinase ABL1 (Homo sapiens), P00519 [H396P]; test: Inhibition of human ABL1 H396P mutant (27 to end residues) assessed as residual activity at 10 uM using EAIYAAPFAKKK as substrate incubated for 40 mins in presence of [gamma-33ATP] by scintillation counting based radiometry assay relative to control
[3] = target: Bone morphogenetic protein receptor type-2 (Homo sapiens) (UniProt Q13873); test: Inhibition of recombinant human BMPR2 (172 to 734 residues) assessed as residual activity at 10 uM using myelin basic protein as substrate incubated for 120 mins in presence of [gamma-33ATP] by scintillation counting based radiometry assay relative to control
[4] = target: Transient receptor potential cation channel subfamily M member 7 (Homo sapiens) (UniProt Q96QT4); test: Inhibition of recombinant human CHAK1 (1180 to end residues) assessed as residual activity at 10 uM using myelin basic protein as substrate incubated for 40 mins in presence of [gamma-33ATP] by scintillation counting based radiometry assay relative to control
[5] = target: Myotonin-protein kinase (Homo sapiens) (UniProt Q09013); test: Inhibition of recombinant human DMPK (1 to 549 residues) assessed as residual activity at 10 uM using KKSRGDYMTMQIG as substrate at 40 mins in presence of [gamma-33ATP] by scintillation counting based radiometry assay relative to control
[6] = target: Ephrin type-A receptor 7 (Homo sapiens) (UniProt Q15375); test: Inhibition of recombinant human EphA7 (613 to 909 residues) assessed as residual activity at 10 uM using KTFCGTPEYLAPEVRREPRILSEEEQEMFRDFDYIADWC as substrate at 40 mins in presence of [gamma-33ATP] by scintillation counting based radiometry assay relative to control
[7] = tested on: Fibroblast growth factor receptor 2 (Homo sapiens), P21802 [N549H]; test: Inhibition of recombinant human FGFR2 N549H mutant (456 to 765 residues) assessed as residual activity at 10 uM using KKKSPGEYVNIEF as substrate at 40 mins in presence of [gamma-33ATP] by scintillation counting based radiometry assay relative to control
[8] = target: Fibroblast growth factor receptor 4 (Homo sapiens) (UniProt P22455); test: Inhibition of recombinant human FGFR4 (442 to 755 residues) assessed as residual activity at 10 uM using poly(Glu, Tyr) 4:1 as substrate at 40 mins in presence of [gamma-33ATP] by scintillation counting based radiometry assay relative to control
[9] = target: Rhodopsin kinase GRK1 (Homo sapiens) (UniProt Q15835); test: Inhibition of recombinant full length human GRK1 assessed as residual activity at 10 uM using KKKKERLLDDRHD as substrate at 40 mins in presence of [gamma-33ATP] by scintillation counting based radiometry assay relative to control
[10] = target: Inhibitor of nuclear factor kappa-B kinase subunit epsilon (Homo sapiens) (UniProt Q14164); test: Inhibition of full length human IKKepsilon assessed as residual activity at 10 uM using peptide as substrate after 40 mins by [gamma-33ATP] radiometric assay relative to control
[11] = target: MAP/microtubule affinity-regulating kinase 3 (Homo sapiens) (UniProt P27448); test: Inhibition of recombinant full length human MARK3 assessed as residual activity at 10 uM using KKKVSRSGLYRSPSMPENLNRPR as substrate incubated for 40 mins in presence of [gamma-33ATP by scintillation counting based radiometry assay relative to control
[12] = target: Maternal embryonic leucine zipper kinase (Homo sapiens) (UniProt Q14680); test: Inhibition of recombinant human MELK (1 to 340 residues) assessed as residual activity at 10 uM using KKLNRTLSFAEPG as substrate incubated for 40 mins in presence of [gamma-33ATP by scintillation counting based radiometry assay relative to control
[13] = target: Mitogen-activated protein kinase kinase kinase 9 (Homo sapiens) (UniProt P80192); test: Inhibition of recombinant human MLK1 (134 to 414 residues) assessed as residual activity at 10 uM using casein as substrate incubated for 40 mins in presence of [gamma-33ATP by scintillation counting based radiometry assay relative to control
[14] = target: Serine/threonine-protein kinase Nek11 (Homo sapiens) (UniProt Q8NG66); test: Inhibition of recombinant full length human NEK11 assessed as residual activity at 10 uM using myelin basic protein as substrate measured after 40 mins in presence of [gamma33P]ATP by scintillation counting based radiometry assay relative to control
[15] = target: Receptor-interacting serine/threonine-protein kinase 2 (Homo sapiens) (UniProt O43353); test: Inhibition of recombinant human RIPK2 (1 to 299 residues) assessed as residual activity at 10 uM using myelin basic protein as substrate incubated for 120 mins in presence of [gamma33P]ATP by scintillation counting based radiometry assay relative to control
[16] = target: Ribosomal protein S6 kinase alpha-3 (Homo sapiens) (UniProt P51812); test: Inhibition of recombinant human Rsk2 (2 to end residues) assessed as residual activity at 10 uM using KKKNRTLSVA as substrate incubated for 40 mins in presence of [gamma33P]ATP by scintillation counting based radiometry assay relative to control
Homo sapiens = species: Homo sapiens; test: Inhibition of activated recombinant human TEC F514V mutant activated (174 to end residues) assessed as residual activity at 10 uM using EFPIYDFLPAKKK as substrate incubated for 40 mins in presence of [gamma33P]ATP by scintillation counting based radiometry assay relative to control
[17] = target: Testis-specific serine/threonine-protein kinase 4 (Homo sapiens) (UniProt Q6SA08); test: Inhibition of recombinant full-length human TSSK4 assessed as residual activity at 10 uM using KKLNRTLSFAEPG as substrate incubated for 40 mins in presence of [gamma33P]ATP by scintillation counting based radiometry assay relative to control
[18] = target: LIM domain kinase 2 (Homo sapiens) (UniProt P53671); test: Inhibition of recombinant human LIMK2 assessed as residual activity after 10 uM by scintillation counting based radiometry assay relative to control

Sequence of Serine/threonine-protein kinase Nek11 (Homo sapiens) (Q8NG66 whole entry, the tested form may be a part): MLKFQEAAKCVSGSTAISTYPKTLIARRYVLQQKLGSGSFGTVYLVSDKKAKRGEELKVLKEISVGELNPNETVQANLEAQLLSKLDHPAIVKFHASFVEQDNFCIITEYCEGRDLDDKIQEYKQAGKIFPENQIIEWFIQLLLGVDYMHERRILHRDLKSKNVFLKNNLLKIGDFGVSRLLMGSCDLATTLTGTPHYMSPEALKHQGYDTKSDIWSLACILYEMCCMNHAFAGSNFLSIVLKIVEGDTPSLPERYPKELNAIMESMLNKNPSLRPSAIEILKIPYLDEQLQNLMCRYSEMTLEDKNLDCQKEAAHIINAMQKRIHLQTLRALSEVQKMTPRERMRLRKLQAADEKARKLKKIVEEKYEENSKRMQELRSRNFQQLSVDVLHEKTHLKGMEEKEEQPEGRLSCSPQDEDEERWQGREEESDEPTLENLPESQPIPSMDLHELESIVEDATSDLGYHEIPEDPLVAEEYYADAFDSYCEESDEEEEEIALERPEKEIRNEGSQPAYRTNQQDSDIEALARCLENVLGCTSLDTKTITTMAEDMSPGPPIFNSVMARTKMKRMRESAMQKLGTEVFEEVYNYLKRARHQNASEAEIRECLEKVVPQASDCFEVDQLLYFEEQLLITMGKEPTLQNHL
Sequence of Inhibitor of nuclear factor kappa-B kinase subunit epsilon (Homo sapiens) (Q14164 whole entry): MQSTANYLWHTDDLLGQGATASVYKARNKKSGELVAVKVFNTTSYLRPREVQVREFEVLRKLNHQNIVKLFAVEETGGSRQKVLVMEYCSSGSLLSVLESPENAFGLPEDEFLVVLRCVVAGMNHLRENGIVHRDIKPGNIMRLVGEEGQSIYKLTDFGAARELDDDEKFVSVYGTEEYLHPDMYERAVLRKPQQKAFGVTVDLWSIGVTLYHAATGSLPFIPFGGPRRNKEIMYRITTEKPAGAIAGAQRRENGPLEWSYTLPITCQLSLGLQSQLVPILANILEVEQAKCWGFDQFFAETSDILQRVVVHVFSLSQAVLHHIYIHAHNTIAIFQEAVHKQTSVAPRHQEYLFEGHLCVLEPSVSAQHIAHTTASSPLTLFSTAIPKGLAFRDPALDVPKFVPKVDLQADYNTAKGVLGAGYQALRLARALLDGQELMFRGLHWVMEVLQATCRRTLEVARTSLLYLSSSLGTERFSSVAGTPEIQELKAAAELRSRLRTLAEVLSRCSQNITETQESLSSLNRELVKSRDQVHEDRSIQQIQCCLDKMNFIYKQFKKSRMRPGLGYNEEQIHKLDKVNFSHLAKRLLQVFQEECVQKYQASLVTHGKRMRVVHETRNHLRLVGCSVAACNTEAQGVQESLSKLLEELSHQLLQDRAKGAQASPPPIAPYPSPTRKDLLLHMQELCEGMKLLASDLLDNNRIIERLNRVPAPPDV
Sequence of Transcriptional coactivator YAP1 (Homo sapiens) (P46937 whole entry): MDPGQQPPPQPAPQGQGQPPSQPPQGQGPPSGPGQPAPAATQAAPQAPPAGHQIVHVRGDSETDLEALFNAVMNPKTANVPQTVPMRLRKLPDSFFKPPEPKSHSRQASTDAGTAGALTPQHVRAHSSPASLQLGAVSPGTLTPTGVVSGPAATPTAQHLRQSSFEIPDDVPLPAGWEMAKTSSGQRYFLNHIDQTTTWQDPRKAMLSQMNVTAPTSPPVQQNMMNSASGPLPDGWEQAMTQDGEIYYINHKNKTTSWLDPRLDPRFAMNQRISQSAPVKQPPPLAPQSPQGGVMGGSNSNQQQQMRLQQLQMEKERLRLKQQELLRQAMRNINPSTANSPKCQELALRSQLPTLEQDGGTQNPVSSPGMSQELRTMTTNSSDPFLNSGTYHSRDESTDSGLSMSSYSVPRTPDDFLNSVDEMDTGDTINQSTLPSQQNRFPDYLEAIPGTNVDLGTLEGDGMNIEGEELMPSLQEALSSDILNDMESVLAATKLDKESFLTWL
Sequence of Fibroblast growth factor receptor 2 (Homo sapiens), P21802 [N549H] (P21802 whole entry N549H, the tested form may be a part): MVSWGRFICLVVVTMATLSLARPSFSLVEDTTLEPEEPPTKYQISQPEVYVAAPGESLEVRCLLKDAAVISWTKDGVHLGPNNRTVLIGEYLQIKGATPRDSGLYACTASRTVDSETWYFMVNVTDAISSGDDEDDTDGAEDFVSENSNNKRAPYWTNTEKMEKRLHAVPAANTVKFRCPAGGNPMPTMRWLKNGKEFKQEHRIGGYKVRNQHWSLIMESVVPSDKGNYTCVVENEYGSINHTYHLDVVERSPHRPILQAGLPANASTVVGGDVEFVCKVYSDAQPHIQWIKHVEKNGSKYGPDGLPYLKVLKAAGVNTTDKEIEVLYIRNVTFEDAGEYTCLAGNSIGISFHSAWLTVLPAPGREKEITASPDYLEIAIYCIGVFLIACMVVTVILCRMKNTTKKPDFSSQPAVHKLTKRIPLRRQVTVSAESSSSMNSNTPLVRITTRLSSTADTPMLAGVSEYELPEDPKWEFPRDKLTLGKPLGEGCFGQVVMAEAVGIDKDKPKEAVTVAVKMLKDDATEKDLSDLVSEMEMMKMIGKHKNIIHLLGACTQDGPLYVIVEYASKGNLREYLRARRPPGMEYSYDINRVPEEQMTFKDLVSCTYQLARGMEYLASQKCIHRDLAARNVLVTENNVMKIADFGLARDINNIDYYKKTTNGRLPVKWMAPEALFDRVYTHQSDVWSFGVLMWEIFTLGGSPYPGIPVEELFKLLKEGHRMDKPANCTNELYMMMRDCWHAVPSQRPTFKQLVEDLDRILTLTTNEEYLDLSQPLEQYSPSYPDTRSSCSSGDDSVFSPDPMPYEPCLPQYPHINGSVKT
Sequence of Transient receptor potential cation channel subfamily M member 7 (Homo sapiens) (Q96QT4 whole entry, the tested form may be a part): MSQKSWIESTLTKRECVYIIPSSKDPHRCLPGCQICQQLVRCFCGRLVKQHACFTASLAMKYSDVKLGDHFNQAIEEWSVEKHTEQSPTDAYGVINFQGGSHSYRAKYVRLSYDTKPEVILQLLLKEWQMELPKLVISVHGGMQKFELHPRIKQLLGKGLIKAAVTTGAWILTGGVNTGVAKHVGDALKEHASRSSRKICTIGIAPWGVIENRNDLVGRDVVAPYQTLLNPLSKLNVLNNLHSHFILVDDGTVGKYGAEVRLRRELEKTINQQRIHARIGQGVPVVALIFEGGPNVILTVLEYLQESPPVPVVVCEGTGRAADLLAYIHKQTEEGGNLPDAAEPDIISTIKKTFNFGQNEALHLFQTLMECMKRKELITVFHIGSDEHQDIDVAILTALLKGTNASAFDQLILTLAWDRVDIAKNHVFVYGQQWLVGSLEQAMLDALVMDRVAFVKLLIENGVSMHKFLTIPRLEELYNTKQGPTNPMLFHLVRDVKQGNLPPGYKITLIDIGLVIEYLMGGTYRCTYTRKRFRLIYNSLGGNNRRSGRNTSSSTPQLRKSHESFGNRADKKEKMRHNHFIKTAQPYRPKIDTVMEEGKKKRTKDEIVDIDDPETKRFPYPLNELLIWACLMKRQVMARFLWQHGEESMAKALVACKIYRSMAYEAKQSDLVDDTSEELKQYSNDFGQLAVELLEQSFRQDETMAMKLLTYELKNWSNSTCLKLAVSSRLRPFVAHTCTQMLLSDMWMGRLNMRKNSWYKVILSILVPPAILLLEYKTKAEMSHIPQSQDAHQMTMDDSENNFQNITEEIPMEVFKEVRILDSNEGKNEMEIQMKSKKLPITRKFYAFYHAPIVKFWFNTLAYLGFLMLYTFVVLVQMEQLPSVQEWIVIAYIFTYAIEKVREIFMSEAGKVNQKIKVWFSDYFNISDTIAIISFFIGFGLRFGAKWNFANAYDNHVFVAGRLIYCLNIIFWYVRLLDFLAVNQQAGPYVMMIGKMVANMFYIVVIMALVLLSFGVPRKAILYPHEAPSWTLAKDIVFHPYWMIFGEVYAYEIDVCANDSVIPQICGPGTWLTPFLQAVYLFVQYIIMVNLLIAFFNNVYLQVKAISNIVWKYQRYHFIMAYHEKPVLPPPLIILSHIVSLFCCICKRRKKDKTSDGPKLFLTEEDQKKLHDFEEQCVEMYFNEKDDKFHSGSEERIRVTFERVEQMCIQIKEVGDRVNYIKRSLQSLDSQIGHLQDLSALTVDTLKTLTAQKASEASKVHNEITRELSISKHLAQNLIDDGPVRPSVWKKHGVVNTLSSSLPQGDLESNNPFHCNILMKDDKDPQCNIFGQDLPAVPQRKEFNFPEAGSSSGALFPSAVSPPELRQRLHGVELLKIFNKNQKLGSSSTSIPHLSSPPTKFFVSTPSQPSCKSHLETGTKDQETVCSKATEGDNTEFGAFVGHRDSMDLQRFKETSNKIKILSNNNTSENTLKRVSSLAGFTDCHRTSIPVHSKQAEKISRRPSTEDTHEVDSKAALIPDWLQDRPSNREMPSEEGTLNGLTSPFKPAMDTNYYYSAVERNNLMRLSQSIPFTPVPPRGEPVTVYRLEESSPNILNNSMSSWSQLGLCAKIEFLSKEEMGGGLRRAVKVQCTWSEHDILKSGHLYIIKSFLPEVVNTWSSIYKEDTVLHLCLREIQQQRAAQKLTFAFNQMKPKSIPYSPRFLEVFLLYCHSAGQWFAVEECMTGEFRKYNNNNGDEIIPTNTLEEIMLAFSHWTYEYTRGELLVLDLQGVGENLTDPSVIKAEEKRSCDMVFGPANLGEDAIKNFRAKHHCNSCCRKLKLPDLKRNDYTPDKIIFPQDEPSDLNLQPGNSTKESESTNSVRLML
Sequence of Testis-specific serine/threonine-protein kinase 4 (Homo sapiens) (Q6SA08 whole entry, the tested form may be a part): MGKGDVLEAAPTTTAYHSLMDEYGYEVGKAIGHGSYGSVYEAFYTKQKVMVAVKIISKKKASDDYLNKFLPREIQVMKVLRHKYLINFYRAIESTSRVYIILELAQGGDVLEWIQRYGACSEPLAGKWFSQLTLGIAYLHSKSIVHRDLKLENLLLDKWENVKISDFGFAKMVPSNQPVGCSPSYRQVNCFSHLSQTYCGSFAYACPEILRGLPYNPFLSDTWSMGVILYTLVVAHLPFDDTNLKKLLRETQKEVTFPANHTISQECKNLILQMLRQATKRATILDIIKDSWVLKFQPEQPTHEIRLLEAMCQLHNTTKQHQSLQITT

## C[C@@H](c1ccccc1)n1nnc2cnc3ccc(-c4cnc5[nH]ccc5c4)cc3c21
A549
  inhibition: Dose-dependent effect
[1]
  Activity: Active
[2]
  Activity: -1%
[3]
  Activity: 80%
[4]
  Activity: 66%
[5]
  Activity: 89%
[6]
  Activity: 86%
[7]
  Activity: 27%
[8]
  Activity: 68%
[9]
  Activity: 87%
[10]
  Activity: 94%
[11]
  Activity: 91%
[12]
  Activity: 25%
[13]
  Activity: 41%
[14]
  Activity: 103%
[15]
  Activity: 23%
[16]
  Activity: 53%
Homo sapiens
  Activity: 35%
[17]
  Activity: 77%
[18]
  Activity: 56%
